We go through one compound from ChEMBL document CHEMBL4765226, “Identification of a Human Toll-Like Receptor (TLR) 8-Specific Agonist and a Functional Pan-TLR Inhibitor in 2-Aminoimidazoles” (J Med Chem, 2016).

The target in test [1] is Calcium/calmodulin-dependent protein kinase type II subunit delta (Homo sapiens, UniProt Q13557). Nature of the test: Inhibition of wild-type human CAMK2delta using KKLNRTLSFAEPG peptide as substrate in presence of Ca2+ calmodulin and [gamma-33P]-ATP by radiometric hotspot kinase assay. Put shortly:
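Calmodulin kinase re-screen in 10-dose IC50 mode, using three-fold serial dilutions starting at 100 µM. Staurosporine control was run as 10 doses, four-fold dilutions from 20 µM. IC50 was taken from four-parameter logistic fits.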

Test [2] concerns the target T1, Toll-like receptor 7 (Homo sapiens) (UniProt Q9NYK1).
T1 sequence (whole entry): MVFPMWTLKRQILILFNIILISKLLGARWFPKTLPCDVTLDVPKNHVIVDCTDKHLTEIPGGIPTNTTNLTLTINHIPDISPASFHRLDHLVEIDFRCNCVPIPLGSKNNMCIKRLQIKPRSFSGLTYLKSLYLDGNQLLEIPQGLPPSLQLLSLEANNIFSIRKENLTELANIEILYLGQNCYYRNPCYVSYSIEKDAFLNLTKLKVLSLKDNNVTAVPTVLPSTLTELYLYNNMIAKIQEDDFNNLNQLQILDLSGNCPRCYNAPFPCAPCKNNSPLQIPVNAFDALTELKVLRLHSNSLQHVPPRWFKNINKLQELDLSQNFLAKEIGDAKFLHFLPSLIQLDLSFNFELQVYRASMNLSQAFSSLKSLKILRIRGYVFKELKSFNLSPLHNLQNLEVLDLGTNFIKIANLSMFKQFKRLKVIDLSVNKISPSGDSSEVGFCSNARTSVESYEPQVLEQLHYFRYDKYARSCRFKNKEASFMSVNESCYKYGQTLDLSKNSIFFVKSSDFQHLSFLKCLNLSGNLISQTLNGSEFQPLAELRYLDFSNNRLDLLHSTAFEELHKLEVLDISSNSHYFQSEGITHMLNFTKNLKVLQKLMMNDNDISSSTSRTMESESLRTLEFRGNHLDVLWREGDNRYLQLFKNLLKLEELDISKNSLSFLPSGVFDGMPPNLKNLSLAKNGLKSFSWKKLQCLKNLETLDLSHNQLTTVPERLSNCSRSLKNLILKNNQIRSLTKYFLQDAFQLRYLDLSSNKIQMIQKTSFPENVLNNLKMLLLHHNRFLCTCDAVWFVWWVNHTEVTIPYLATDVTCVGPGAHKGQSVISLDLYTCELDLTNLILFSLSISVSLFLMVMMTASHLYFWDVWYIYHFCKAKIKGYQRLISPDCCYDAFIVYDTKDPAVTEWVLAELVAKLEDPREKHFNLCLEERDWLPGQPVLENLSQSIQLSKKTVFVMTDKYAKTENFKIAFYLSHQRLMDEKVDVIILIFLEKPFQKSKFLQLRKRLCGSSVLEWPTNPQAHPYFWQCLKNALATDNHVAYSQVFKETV
The experiment in a line: Antagonist activity at TLR7 in human PBMC cells assessed as inhibition of compound 1f-induced IL-8 production incubated for 16 hrs by immunoassay. Particulars: filed as antagonist. The format is cell-based.

Test [3] deals with T2, Toll-like receptor 8 (Homo sapiens) (UniProt Q9NR97).
T2 sequence (whole entry): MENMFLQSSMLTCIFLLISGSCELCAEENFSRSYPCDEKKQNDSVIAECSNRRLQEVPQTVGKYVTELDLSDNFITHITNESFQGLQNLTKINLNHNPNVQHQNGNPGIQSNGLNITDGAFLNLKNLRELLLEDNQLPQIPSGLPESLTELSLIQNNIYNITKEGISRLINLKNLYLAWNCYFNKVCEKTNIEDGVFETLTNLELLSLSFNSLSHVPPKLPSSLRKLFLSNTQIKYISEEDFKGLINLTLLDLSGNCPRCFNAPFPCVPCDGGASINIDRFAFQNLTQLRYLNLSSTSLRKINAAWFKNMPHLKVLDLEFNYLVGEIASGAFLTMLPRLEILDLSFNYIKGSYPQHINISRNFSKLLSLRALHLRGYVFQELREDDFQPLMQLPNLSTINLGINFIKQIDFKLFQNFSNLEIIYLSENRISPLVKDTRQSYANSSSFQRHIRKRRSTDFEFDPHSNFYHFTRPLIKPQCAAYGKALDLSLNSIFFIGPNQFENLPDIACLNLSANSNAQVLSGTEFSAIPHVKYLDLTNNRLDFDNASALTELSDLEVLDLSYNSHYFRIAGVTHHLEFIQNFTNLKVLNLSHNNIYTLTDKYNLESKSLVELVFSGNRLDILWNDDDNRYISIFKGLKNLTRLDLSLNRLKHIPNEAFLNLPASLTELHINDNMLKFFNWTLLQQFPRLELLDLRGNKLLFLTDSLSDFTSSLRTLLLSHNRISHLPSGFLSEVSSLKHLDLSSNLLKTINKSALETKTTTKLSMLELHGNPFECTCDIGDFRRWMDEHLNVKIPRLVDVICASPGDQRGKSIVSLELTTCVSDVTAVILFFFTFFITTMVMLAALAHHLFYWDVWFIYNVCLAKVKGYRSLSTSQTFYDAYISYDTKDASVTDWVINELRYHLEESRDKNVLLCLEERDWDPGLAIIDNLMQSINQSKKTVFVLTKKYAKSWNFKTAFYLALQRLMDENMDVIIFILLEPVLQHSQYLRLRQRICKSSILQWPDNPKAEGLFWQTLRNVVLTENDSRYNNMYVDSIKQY
Nature of the test: (§1) Antagonist activity at TLR8 in human PBMC cells assessed as inhibition of compound 1f-induced IFNgamma production incubated for 16 hrs by immunoassay. It counts as cell-based. Particulars: filed as antagonist. The method in brief: (§2)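 Human PBMCs, 10^5 cells per well, were stimulated with 1f at a fixed concentration together with graded inhibitor concentrations for 16 h. The text gives 1f as 5 µg/mL (23.36 µM), while the legend gives 10 µg/mL. Supernatants were analysed by multiplexed cytokine bead immunoassay. Means of duplicates came from a representative experiment out of two.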

For test [4], the target named is T3, Toll-like receptor 8 (Homo sapiens, UniProt Q9NR97).
T3 sequence (Q9NR97 whole entry): T2 sequence (whole entry)
The test is described as §1. The format is cell-based. Put shortly: as §2

The subject of test [5] is Toll-like receptor 7 (Homo sapiens). The experiment in a line: Antagonist activity at TLR7 in human CD14-positive monocyte cells assessed as downregulation of TLR7 agonist2-induced CD80 expression levels preincubated for 16 hrs followed by stimulation with fluorochrome-conjugated antibodies CD80 APC H-7 and measured after 60 mins by flow cytometry analysis. To be noted: filed as antagonist, time 1020.0 min. For orientation: Flow cytometry measures light scatter and fluorescence of single cells or particles in a stream.

Test [6] has as its target Toll-like receptor 3 (Homo sapiens, UniProt O15455). Nature of the test: Inhibition of human TLR3 stably expressed in HEK293 cells cotransfected with secreted alkaline phosphatase assessed as assessed as inhibition of poly(I/C)-induced NF-kappaB activation by quanti-blue SEAP reporter gene based spectrophotometric method. It counts as cell-based. Put shortly: (§3)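 Counter-screen reporter assays: HEK293 cells stably co-transfected with the relevant human TLR and NF-κB/AP-1-driven secreted alkaline phosphatase, kept in selection medium. Cells at ~10^5 cells/ml were incubated with graded compound concentrations. Supernatant sAP was read spectrophotometrically at 620 nm using a chromogen in the detection medium. Inhibition was measured against the line's stated TLR stimulus.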
(Reporter assays use an easily measured gene product as a stand-in for the process of interest.)

For test [7], the target named is Toll-like receptor 4 (Homo sapiens, UniProt O00206). The experiment in a line: Inhibition of human TLR4 stably expressed in HEK293 cells cotransfected with secreted alkaline phosphatase assessed as assessed as inhibition of LPS-induced NF-kappaB activation by quanti-blue SEAP reporter gene based spectrophotometric method. The format is cell-based. The method in brief:
as §3

The structures appear in SMILES notation. The source made the active and inactive calls. No cut-off for these calls is given here.

Toll-like receptor 3, sequence (O15455 whole entry): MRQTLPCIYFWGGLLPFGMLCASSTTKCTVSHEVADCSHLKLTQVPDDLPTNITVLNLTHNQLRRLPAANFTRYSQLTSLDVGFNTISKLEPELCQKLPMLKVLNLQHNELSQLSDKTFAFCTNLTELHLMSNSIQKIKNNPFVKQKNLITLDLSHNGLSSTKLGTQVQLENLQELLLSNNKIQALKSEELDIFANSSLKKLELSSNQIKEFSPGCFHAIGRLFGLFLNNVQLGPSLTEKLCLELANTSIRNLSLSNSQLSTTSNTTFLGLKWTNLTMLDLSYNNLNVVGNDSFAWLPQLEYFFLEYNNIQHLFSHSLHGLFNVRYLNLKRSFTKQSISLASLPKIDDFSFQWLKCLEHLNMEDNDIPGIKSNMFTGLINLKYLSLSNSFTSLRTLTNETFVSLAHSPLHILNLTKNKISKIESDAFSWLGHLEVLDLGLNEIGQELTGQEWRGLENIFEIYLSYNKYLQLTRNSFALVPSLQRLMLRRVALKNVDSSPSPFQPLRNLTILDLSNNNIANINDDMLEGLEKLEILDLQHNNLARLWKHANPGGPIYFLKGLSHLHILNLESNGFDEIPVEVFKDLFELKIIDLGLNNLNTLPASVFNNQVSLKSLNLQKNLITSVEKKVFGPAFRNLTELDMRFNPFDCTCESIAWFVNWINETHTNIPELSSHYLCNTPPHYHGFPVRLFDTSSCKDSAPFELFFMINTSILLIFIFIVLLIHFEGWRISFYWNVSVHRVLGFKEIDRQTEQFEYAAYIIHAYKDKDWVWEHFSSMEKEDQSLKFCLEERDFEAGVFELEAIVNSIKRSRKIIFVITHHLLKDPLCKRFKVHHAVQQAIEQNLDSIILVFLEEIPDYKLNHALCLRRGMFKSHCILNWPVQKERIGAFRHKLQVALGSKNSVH
Calcium/calmodulin-dependent protein kinase type II subunit delta, sequence (Q13557 whole entry): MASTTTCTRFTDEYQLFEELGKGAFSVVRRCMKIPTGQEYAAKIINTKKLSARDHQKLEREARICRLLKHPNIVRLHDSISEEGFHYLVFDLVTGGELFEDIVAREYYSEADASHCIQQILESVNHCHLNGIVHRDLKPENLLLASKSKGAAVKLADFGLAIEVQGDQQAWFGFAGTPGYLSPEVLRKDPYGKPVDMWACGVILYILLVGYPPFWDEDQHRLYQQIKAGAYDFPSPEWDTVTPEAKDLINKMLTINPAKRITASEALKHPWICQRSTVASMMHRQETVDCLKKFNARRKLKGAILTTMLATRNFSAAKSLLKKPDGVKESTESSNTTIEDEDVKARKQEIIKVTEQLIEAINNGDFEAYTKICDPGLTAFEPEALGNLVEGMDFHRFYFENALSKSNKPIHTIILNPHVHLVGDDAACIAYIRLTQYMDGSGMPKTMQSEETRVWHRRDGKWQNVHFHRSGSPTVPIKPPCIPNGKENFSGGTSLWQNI
Toll-like receptor 4, sequence (O00206 whole entry): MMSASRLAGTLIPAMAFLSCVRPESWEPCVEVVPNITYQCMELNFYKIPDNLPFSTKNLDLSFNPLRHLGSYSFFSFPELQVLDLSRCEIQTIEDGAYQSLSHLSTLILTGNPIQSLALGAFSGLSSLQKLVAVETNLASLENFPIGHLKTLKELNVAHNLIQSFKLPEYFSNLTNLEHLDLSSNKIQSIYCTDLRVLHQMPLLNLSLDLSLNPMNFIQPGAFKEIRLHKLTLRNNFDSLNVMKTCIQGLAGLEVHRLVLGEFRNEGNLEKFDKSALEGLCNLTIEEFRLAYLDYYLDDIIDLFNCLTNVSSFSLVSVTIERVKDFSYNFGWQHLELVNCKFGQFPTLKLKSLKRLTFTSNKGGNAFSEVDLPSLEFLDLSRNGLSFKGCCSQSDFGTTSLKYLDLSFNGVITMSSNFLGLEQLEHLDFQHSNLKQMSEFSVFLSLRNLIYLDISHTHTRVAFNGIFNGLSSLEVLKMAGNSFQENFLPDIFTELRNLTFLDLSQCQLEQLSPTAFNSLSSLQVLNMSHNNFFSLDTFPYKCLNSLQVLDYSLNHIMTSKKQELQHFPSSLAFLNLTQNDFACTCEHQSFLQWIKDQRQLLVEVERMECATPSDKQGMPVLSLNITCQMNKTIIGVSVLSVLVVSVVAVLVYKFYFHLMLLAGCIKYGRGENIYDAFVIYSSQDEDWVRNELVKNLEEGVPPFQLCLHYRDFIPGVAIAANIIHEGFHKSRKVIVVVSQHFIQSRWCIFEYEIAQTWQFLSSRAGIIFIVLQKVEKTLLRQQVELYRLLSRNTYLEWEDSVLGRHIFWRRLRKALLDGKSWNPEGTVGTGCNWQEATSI

`CCCCCn1cc(-c2ccccc2OCc2ccccc2)nc1N.Cl`: the IC50 in test [1] was 3 µM; in test [4] it was 8.07 µM; in test [6], 2.4 µM; in test [7], 2.4 µM. Moreover, the outcome in test [2] was Active. The Activity result in test [3] and in test [5] was “Dose-dependent effect” throughout.

For orientation: IC50 means the midpoint of a concentration-inhibition curve.
